Laboratory results published in ChEMBL document CHEMBL1933017, “Synthesis and biological evaluation of some thiazolidinones as antimicrobial agents” (2012).
Values after ≈ are worked out from the molar mass of the structure shown.

What was measured:
[1] = system: Salmonella typhi; experiment: Antibacterial activity against Salmonella Typhi at 100 ug/disc after 24 hrs by disc diffusion method; assay type: functional, Salmonella enterica subsp. enterica serovar Typhi; settings: Salmonella enterica, read-out: DIZ
Method in brief: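 Paper disc diffusion on Mueller-Hinton agar poured 5 mm deep; 10⁵ CFU/mL suspension (0.5 McFarland) swabbed over surface. 6.25 mm filter paper discs soaked in compound in DMSO, incubated 24 h at (37 ± 1) °C; inhibition zone diameter in mm. DMSO disc as blank; ciprofloxacin 100 µg/disc as reference. Mean of three independent experiments.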

[2] = system: Staphylococcus aureus; experiment: Antibacterial activity against Staphylococcus aureus at 100 ug/disc after 24 hrs by disc diffusion method; assay type: functional; settings: read-out: DIZ
Method in brief: (§1)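 Paper disc diffusion on autoclaved Mueller-Hinton agar poured 5 mm deep. Agar was swab-inoculated with 10⁵ CFU/mL suspension (0.5 McFarland). Discs 6.25 mm across were soaked in compound solution in DMSO (3.12–100 µg/mL) and plates incubated 24 h at (37 ± 1) °C. Read-out was inhibition zone (mm). DMSO control disc; ciprofloxacin or ketoconazole reference, 100 µg/disc. Mean of three independent experiments.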

[3] = system: Pseudomonas aeruginosa; experiment: Antibacterial activity against Pseudomonas aeruginosa at 100 ug/disc after 24 hrs by disc diffusion method; assay type: functional; settings: read-out: DIZ; method in brief: as §1
[4] = system: Proteus vulgaris; experiment: Antibacterial activity against Proteus vulgaris at 100 ug/disc after 24 hrs by disc diffusion method; assay type: functional; settings: read-out: DIZ; method in brief: as §1
[5] = system: Klebsiella pneumoniae; experiment: Antibacterial activity against Klebsiella pneumoniae at 100 ug/disc after 24 hrs by disc diffusion method; assay type: functional; settings: read-out: DIZ; method in brief: as §1
[6] = system: Shigella flexneri; experiment: Antibacterial activity against Shigella flexneri after 24 hrs by agar streak dilution method; assay type: functional
Method in brief: (§2)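 MIC by agar streak dilution. Graded amounts of DMSO stock (100 μg/mL) were mixed into molten sterile nutrient agar and poured 4–5 mm deep. Serial concentrations spanned 3.12–100 µg/mL. Plates were inoculated with about 10⁵ CFU/mL of bacterial suspension and incubated at (37 ± 1) °C for 24 h. Each value is the mean of three independent experiments.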

[7] = system: Aspergillus clavatus; experiment: Antifungal activity against Aspergillus clavatus at 100 ug/disc after 24 hrs by disc diffusion method; assay type: functional; settings: read-out: DIZ; method in brief: as §1
[8] = system: Bacillus cereus; experiment: Antibacterial activity against Bacillus cereus at 100 ug/disc after 24 hrs by disc diffusion method; assay type: functional; settings: read-out: DIZ; method in brief: as §1
[9] = system: Aspergillus fumigatus; experiment: Antifungal activity against Aspergillus fumigatus after 48 hrs by agar streak dilution method; assay type: functional
Method in brief: (§3)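 Fungal MIC by agar streak dilution on Sabouraud dextrose agar, poured 4–5 mm deep. Compound from a DMSO stock (100 μg/mL) was incorporated at serial concentrations of 3.12–100 µg/mL. Plates were inoculated with about 10⁵ CFU/mL of suspension and incubated at (37 ± 1) °C for 48 h. Each value is the mean of three independent experiments.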

[10] = system: Aspergillus niger; experiment: Antifungal activity against Aspergillus niger at 100 ug/disc after 24 hrs by disc diffusion method; assay type: functional; settings: read-out: DIZ; method in brief: as §1
[11] = system: Candida albicans; experiment: Antifungal activity against Candida albicans after 48 hrs by agar streak dilution method; assay type: functional; method in brief: as §3
[12] = system: Candida albicans; experiment: Antifungal activity against Candida albicans at 100 ug/disc after 24 hrs by disc diffusion method; assay type: functional; settings: read-out: DIZ; method in brief: as §1
[13] = system: Klebsiella pneumoniae; experiment: Antibacterial activity against Klebsiella pneumoniae […] after 24 hrs by agar streak dilution method; assay type: functional
[14] = system: Staphylococcus aureus; experiment: Antibacterial activity against Staphylococcus aureus after 24 hrs by agar streak dilution method; assay type: functional; method in brief: as §2
[15] = system: Shigella flexneri; experiment: Antibacterial activity against Shigella flexneri at 100 ug/disc after 24 hrs by disc diffusion method; assay type: functional; settings: read-out: DIZ; method in brief: as §1
[16] = system: Aspergillus clavatus; experiment: Antifungal activity against Aspergillus clavatus after 48 hrs by agar streak dilution method; assay type: functional; method in brief: as §3
[17] = system: Escherichia coli; experiment: Antibacterial activity against Escherichia coli after 24 hrs by agar streak dilution method; assay type: functional; method in brief: as §2
[18] = system: Salmonella typhi; experiment: Antibacterial activity against Salmonella Typhi after 24 hrs by agar streak dilution method; assay type: functional, Salmonella enterica subsp. enterica serovar Typhi; settings: Salmonella enterica
Method in brief: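 Agar streak dilution: DMSO stock (100 µg/mL) graded into molten sterile nutrient agar, poured 4–5 mm deep and solidified. Plates carry serial dilutions spanning 3.12–100 µg/mL. Applied ~10⁵ CFU/mL suspension, then incubated 24 h at (37 ± 1) °C. MIC read as the lowest inhibitory concentration; each value is the mean of three independent experiments.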

[19] = system: Proteus vulgaris; experiment: Antibacterial activity against Proteus vulgaris after 24 hrs by agar streak dilution method; assay type: functional; method in brief: as §2
[20] = system: Bacillus cereus; experiment: Antibacterial activity against Bacillus cereus after 24 hrs by agar streak dilution method; assay type: functional; method in brief: as §2
[21] = system: Escherichia coli; experiment: Antibacterial activity against Escherichia coli at 100 ug/disc after 24 hrs by disc diffusion method; assay type: functional; settings: read-out: DIZ; method in brief: as §1
[22] = system: Pseudomonas aeruginosa; experiment: Antibacterial activity against Pseudomonas aeruginosa […] after 24 hrs by agar streak dilution method; assay type: functional
[23] = system: Aspergillus niger; experiment: Antifungal activity against Aspergillus niger after 48 hrs by agar streak dilution method; assay type: functional; method in brief: as §3
[24] = system: Aspergillus fumigatus; experiment: Antifungal activity against Aspergillus fumigatus at 100 ug/disc after 24 hrs by disc diffusion method; assay type: functional; settings: read-out: DIZ; method in brief: as §1

Structure (SMILES)	zone of inhibition at 100 µg/disc [1] [mm]	zone of inhibition at 100 µg/disc [2] [mm]	zone of inhibition at 100 µg/disc [3] [mm]	zone of inhibition at 100 µg/disc [4] [mm]	zone of inhibition at 100 µg/disc [5] [mm]	MIC [6] [µg/mL]	zone of inhibition at 100 µg/disc [7] [mm]	zone of inhibition at 100 µg/disc [8] [mm]	MIC [9] [µg/mL]	zone of inhibition at 100 µg/disc [10] [mm]	MIC [11] [µg/mL]	zone of inhibition at 100 µg/disc [12] [mm]	MIC [13] [µg/mL]	MIC [14] [µg/mL]	zone of inhibition at 100 µg/disc [15] [mm]	MIC [16] [µg/mL]	MIC [18] [µg/mL]	MIC [19] [µg/mL]	MIC [20] [µg/mL]	zone of inhibition at 100 µg/disc [21] [mm]	other results
CCN1CCN(CC2SC(c3ccccc3)N(c3ccc(Nc4nc(Oc5cc(=O)n(C)c6ccccc56)nc(N(C)C)n4)cc3)C2=O)CC1 (stereo unspecified)	16	14	13	15	< 10	100 (≈ 145 µM)	< 10	16	100 (≈ 145 µM)	12	100 (≈ 145 µM)	14	100 (≈ 145 µM)	100 (≈ 145 µM)	12	100 (≈ 145 µM)	50 (≈ 72.3 µM)	100 (≈ 145 µM)	100 (≈ 145 µM)	22	MIC [17]: 25 µg/mL (≈ 36.1 µM); MIC [22]: 100 µg/mL (≈ 145 µM); MIC [23]: 100 µg/mL (≈ 145 µM); zone of inhibition at 100 µg/disc [24]: < 10 mm
CCN1CCN(CC2SC(c3ccc(Cl)cc3Cl)N(c3ccc(Nc4nc(Oc5cc(=O)n(C)c6ccccc56)nc(N(C)C)n4)cc3)C2=O)CC1 (stereo unspecified)	15	25	21	20	23	6.25 (≈ 8.22 µM)	25	19	25 (≈ 32.9 µM)	28	12.5 (≈ 16.4 µM)	28	25 (≈ 32.9 µM)	6.25 (≈ 8.22 µM)	26	12.5 (≈ 16.4 µM)	50 (≈ 65.7 µM)	12.5 (≈ 16.4 µM)	12.5 (≈ 16.4 µM)	24	MIC [17]: 12.5 µg/mL (≈ 16.4 µM); MIC [22]: 25 µg/mL (≈ 32.9 µM); MIC [23]: 6.25 µg/mL (≈ 8.22 µM); zone of inhibition at 100 µg/disc [24]: 17 mm
CCN1CCN(CC2SC(c3ccc(Cl)c(Cl)c3)N(c3ccc(Nc4nc(Oc5cc(=O)n(C)c6ccccc56)nc(N(C)C)n4)cc3)C2=O)CC1 (stereo unspecified)	12	15	23	19	19	12.5 (≈ 16.4 µM)	19	17	50 (≈ 65.7 µM)	21	25 (≈ 32.9 µM)	23	12.5 (≈ 16.4 µM)	25 (≈ 32.9 µM)	22	50 (≈ 65.7 µM)	50 (≈ 65.7 µM)	25 (≈ 32.9 µM)	12.5 (≈ 16.4 µM)	17	MIC [17]: 25 µg/mL (≈ 32.9 µM); MIC [22]: 25 µg/mL (≈ 32.9 µM); MIC [23]: 25 µg/mL (≈ 32.9 µM); zone of inhibition at 100 µg/disc [24]: 16 mm
CCN1CCN(CC2SC(c3ccc(C)cc3)N(c3ccc(Nc4nc(Oc5cc(=O)n(C)c6ccccc56)nc(N(C)C)n4)cc3)C2=O)CC1 (stereo unspecified)	23	26	26	27	24	50 (≈ 70.8 µM)	26	24	50 (≈ 70.8 µM)	21	50 (≈ 70.8 µM)	23	50 (≈ 70.8 µM)	50 (≈ 70.8 µM)	24	25 (≈ 35.4 µM)	50 (≈ 70.8 µM)	6.25 (≈ 8.85 µM)	50 (≈ 70.8 µM)	24	MIC [17]: 25 µg/mL (≈ 35.4 µM); MIC [22]: 6.25 µg/mL (≈ 8.85 µM); MIC [23]: 100 µg/mL (≈ 142 µM); zone of inhibition at 100 µg/disc [24]: 24 mm
CCN1CCN(CC2SC(c3ccc(F)cc3)N(c3ccc(Nc4nc(Oc5cc(=O)n(C)c6ccccc56)nc(N(C)C)n4)cc3)C2=O)CC1 (stereo unspecified)	27	27	25	22	25	25 (≈ 35.2 µM)	25	28	12.5 (≈ 17.6 µM)	26	25 (≈ 35.2 µM)	25	25 (≈ 35.2 µM)	6.25 (≈ 8.8 µM)	19	25 (≈ 35.2 µM)	6.25 (≈ 8.8 µM)	25 (≈ 35.2 µM)	6.25 (≈ 8.8 µM)	28	MIC [17]: 6.25 µg/mL (≈ 8.8 µM); MIC [22]: 12.5 µg/mL (≈ 17.6 µM); MIC [23]: 12.5 µg/mL (≈ 17.6 µM); zone of inhibition at 100 µg/disc [24]: 28 mm
CCN1CCN(CC2SC(c3cccc(F)c3)N(c3ccc(Nc4nc(Oc5cc(=O)n(C)c6ccccc56)nc(N(C)C)n4)cc3)C2=O)CC1 (stereo unspecified)	24	20	20	19	22	12.5 (≈ 17.6 µM)	24	23	50 (≈ 70.4 µM)	25	25 (≈ 35.2 µM)	25	25 (≈ 35.2 µM)	12.5 (≈ 17.6 µM)	25	50 (≈ 70.4 µM)	6.25 (≈ 8.8 µM)	50 (≈ 70.4 µM)	6.25 (≈ 8.8 µM)	23	MIC [17]: 6.25 µg/mL (≈ 8.8 µM); MIC [22]: 50 µg/mL (≈ 70.4 µM); MIC [23]: 12.5 µg/mL (≈ 17.6 µM); zone of inhibition at 100 µg/disc [24]: 24 mm
CCN1CCN(CC2SC(c3ccc(Cl)cc3)N(c3ccc(Nc4nc(Oc5cc(=O)n(C)c6ccccc56)nc(N(C)C)n4)cc3)C2=O)CC1 (stereo unspecified)	20	26	23	25	26	12.5 (≈ 17.2 µM)	23	28	12.5 (≈ 17.2 µM)	26	12.5 (≈ 17.2 µM)	27	6.25 (≈ 8.61 µM)	6.25 (≈ 8.61 µM)	26	12.5 (≈ 17.2 µM)	50 (≈ 68.8 µM)	25 (≈ 34.4 µM)	6.25 (≈ 8.61 µM)	27	MIC [17]: 12.5 µg/mL (≈ 17.2 µM); MIC [22]: 50 µg/mL (≈ 68.8 µM); MIC [23]: 25 µg/mL (≈ 34.4 µM); zone of inhibition at 100 µg/disc [24]: 26 mm
O=C(O)c1cn(C2CC2)c2cc(N3CCNCC3)c(F)cc2c1=O [CIPROFLOXACIN]	30	30	33	31	33	≤ 3	–	31	–	–	–	–	1 (≈ 3.02 µM)	1 (≈ 3.02 µM)	32	–	1 (≈ 3.02 µM)	1 (≈ 3.02 µM)	1 (≈ 3.02 µM)	32	MIC [22]: 1 µg/mL (≈ 3.02 µM)
CC(=O)N1CCN(c2ccc(OCC3COC(Cn4ccnc4)(c4ccc(Cl)cc4Cl)O3)cc2)CC1 (stereo unspecified) [KETOCONAZOLE]	–	–	–	–	–	–	31	–	1 (≈ 1.88 µM)	30	1 (≈ 1.88 µM)	33	–	–	–	1 (≈ 1.88 µM)	–	–	–	–	MIC [23]: ≤ 3 µg/mL; zone of inhibition at 100 µg/disc [24]: 29 mm
